According to ChEMBL document CHEMBL5247575 (J Med Chem, 2018):
In brackets after ≈: the same amount, converted by molar mass.

Tested on: Klebsiella pneumoniae
Test: Synergistic antibacterial activity against Klebsiella pneumoniae 1108/1989 producing KPC-3 assessed as cefepime MIC at 4 ug/ml by broth microdilution method
Type: functional
Conditions: dose 4 µg/ml
How it was run: (§1)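 Broth microdilution per CLSI guidelines, using custom frozen panels. […] Each partner drug was also tested alone. MICs were run in triplicate and the modal value is reported.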

Compound | MIC [µg/mL]
O=C(NNC(=O)[C@@H]1CC[C@@H]2CN1C(=O)N2OS(=O)(=O)O)[C@@H]1CCNC1 | ≤ 0.12

Tested on: Acinetobacter baumannii
Test: Synergistic antibacterial activity against ADC deleted Acinetobacter baumannii assessed as cefepime MIC at 4 ug/ml by broth microdilution method
Type: functional
Conditions: dose 4 µg/ml

Compound | MIC [µg/mL]
O=C(NNC(=O)[C@@H]1CC[C@@H]2CN1C(=O)N2OS(=O)(=O)O)[C@@H]1CCNC1 | 0.5

Tested on: Klebsiella pneumoniae
Test: Synergistic antibacterial activity against Klebsiella pneumoniae 729/1679 producing KPC-3 assessed as cefepime MIC at 4 ug/ml by broth microdilution method
Type: functional
Conditions: dose 4 µg/ml
How it was run: as §1

Compound | MIC [µg/mL]
O=C(NNC(=O)[C@@H]1CC[C@@H]2CN1C(=O)N2OS(=O)(=O)O)[C@@H]1CCNC1 | ≤ 0.12

Tested on: Acinetobacter baumannii
Test: Synergistic antibacterial activity against Acinetobacter baumannii PR440 producing OXA-23/24/40 assessed as meropenem MIC at 4 ug/ml by broth microdilution method
Type: functional
Conditions: dose 4 µg/ml

Compound | MIC [µg/mL]
O=C(NNC(=O)[C@@H]1CC[C@@H]2CN1C(=O)N2OS(=O)(=O)O)[C@@H]1CCNC1 | > 16

Tested on: Klebsiella pneumoniae
Test: Synergistic antibacterial activity against Klebsiella pneumoniae 440/1360 producing KPC-2 assessed as meropenem MIC at 8 ug/ml by broth microdilution method
Type: functional
Conditions: dose 8 µg/ml
How it was run: as §1

Compound | MIC [µg/mL]
O=C(NNC(=O)[C@@H]1CC[C@@H]2CN1C(=O)N2OS(=O)(=O)O)[C@@H]1CCNC1 | ≤ 0.12

Tested on: Pseudomonas aeruginosa
Test: Synergistic antibacterial activity against Pseudomonas aeruginosa 795 assessed as cefepime MIC at 8 ug/ml by broth microdilution method
Type: functional
Conditions: dose 8 µg/ml

Compound | MIC [µg/mL]
O=C(NNC(=O)[C@@H]1CC[C@@H]2CN1C(=O)N2OS(=O)(=O)O)[C@@H]1CCNC1 | ≤ 0.12

Tested on: Klebsiella pneumoniae
Test: Synergistic antibacterial activity against Klebsiella pneumoniae 935/1884 producing KPC-3 assessed as cefepime MIC at 8 ug/ml by broth microdilution method
Type: functional
Conditions: dose 8 µg/ml

Compound | MIC [µg/mL]
O=C(NNC(=O)[C@@H]1CC[C@@H]2CN1C(=O)N2OS(=O)(=O)O)[C@@H]1CCNC1 | ≤ 0.12

Tested on: Klebsiella pneumoniae
Test: Synergistic antibacterial activity against Klebsiella pneumoniae 1108/1989 producing KPC-3 assessed as meropenem MIC at 8 ug/ml by broth microdilution method
Type: functional
Conditions: dose 8 µg/ml
How it was run: as §1

Compound | MIC [µg/mL]
O=C(NNC(=O)[C@@H]1CC[C@@H]2CN1C(=O)N2OS(=O)(=O)O)[C@@H]1CCNC1 | ≤ 0.12

Tested on: Pseudomonas aeruginosa
Test: Antibacterial activity against Pseudomonas aeruginosa 839 by broth microdilution method
Type: functional
Conditions: not given

Compound | MIC [µg/mL]
O=C(NNC(=O)[C@@H]1CC[C@@H]2CN1C(=O)N2OS(=O)(=O)O)[C@@H]1CCNC1 | 4 (≈ 10.6 µM)

Tested on: Escherichia coli
Test: Synergistic antibacterial activity against Escherichia coli DH10B transfected with pBC SK (-) PDC-3 assessed as meropenem MIC at 4 ug/ml by broth microdilution method
Type: functional
Conditions: dose 4 µg/ml
How it was run: as §1

Compound | MIC [µg/mL]
O=C(NNC(=O)[C@@H]1CC[C@@H]2CN1C(=O)N2OS(=O)(=O)O)[C@@H]1CCNC1 | ≤ 0.12

Tested on: Acinetobacter baumannii
Test: Synergistic antibacterial activity against Acinetobacter baumannii PR476 producing OXA-24/40 assessed as meropenem MIC at 4 ug/ml by broth microdilution method
Type: functional
Conditions: dose 4 µg/ml

Compound | MIC [µg/mL]
O=C(NNC(=O)[C@@H]1CC[C@@H]2CN1C(=O)N2OS(=O)(=O)O)[C@@H]1CCNC1 | 0.25

Tested on: Pseudomonas aeruginosa
Test: Synergistic antibacterial activity against Pseudomonas aeruginosa CL232 assessed as cefepime MIC at 4 ug/ml by broth microdilution method
Type: functional
Conditions: dose 4 µg/ml

Compound | MIC [µg/mL]
O=C(NNC(=O)[C@@H]1CC[C@@H]2CN1C(=O)N2OS(=O)(=O)O)[C@@H]1CCNC1 | 8

Tested on: Bacteria
Test: Inhibition of bacteria PDC-3 assessed as second order rate constant K2/K using nitrocefin as substrate
Conditions: not given

Compound | K
O=C(NNC(=O)[C@@H]1CC[C@@H]2CN1C(=O)N2OS(=O)(=O)O)[C@@H]1CCNC1 | 6.3 10^5/M/s

Tested on: Acinetobacter baumannii
Test: Synergistic antibacterial activity against Acinetobacter baumannii PR474 producing OXA-23/24/40 assessed as meropenem MIC at 8 ug/ml by broth microdilution method
Type: functional
Conditions: dose 8 µg/ml

Compound | MIC [µg/mL]
O=C(NNC(=O)[C@@H]1CC[C@@H]2CN1C(=O)N2OS(=O)(=O)O)[C@@H]1CCNC1 | > 16

Tested on: Klebsiella pneumoniae
Test: Synergistic antibacterial activity against Klebsiella pneumoniae 776/1742 producing KPC-2 assessed as meropenem MIC at 4 ug/ml by broth microdilution method
Type: functional
Conditions: dose 4 µg/ml

Compound | MIC [µg/mL]
O=C(NNC(=O)[C@@H]1CC[C@@H]2CN1C(=O)N2OS(=O)(=O)O)[C@@H]1CCNC1 | ≤ 0.12

Tested on: Pseudomonas aeruginosa
Test: Synergistic antibacterial activity against Pseudomonas aeruginosa 839 assessed as meropenem MIC at 8 ug/ml by broth microdilution method
Type: functional
Conditions: dose 8 µg/ml

Compound | MIC [µg/mL]
O=C(NNC(=O)[C@@H]1CC[C@@H]2CN1C(=O)N2OS(=O)(=O)O)[C@@H]1CCNC1 | ≤ 0.12

Tested on: Pseudomonas aeruginosa
Test: Antibacterial activity against Pseudomonas aeruginosa 776 by broth microdilution method
Type: functional
Conditions: not given

Compound | MIC [µg/mL]
O=C(NNC(=O)[C@@H]1CC[C@@H]2CN1C(=O)N2OS(=O)(=O)O)[C@@H]1CCNC1 | 8 (≈ 21.2 µM)

Tested on: Klebsiella pneumoniae
Test: Synergistic antibacterial activity against Klebsiella pneumoniae CAV 1543 producing OXA-48 assessed as cefepime MIC at 4 ug/ml by broth microdilution method
Type: functional
Conditions: dose 4 µg/ml

Compound | MIC [µg/mL]
O=C(NNC(=O)[C@@H]1CC[C@@H]2CN1C(=O)N2OS(=O)(=O)O)[C@@H]1CCNC1 | ≤ 0.12

Tested on: Klebsiella pneumoniae
Test: Synergistic antibacterial activity against Klebsiella pneumoniae jefferson 1775 producing OXA-48 assessed as cefepime MIC at 8 ug/ml by broth microdilution method
Type: functional
Conditions: dose 8 µg/ml

Compound | MIC [µg/mL]
O=C(NNC(=O)[C@@H]1CC[C@@H]2CN1C(=O)N2OS(=O)(=O)O)[C@@H]1CCNC1 | ≤ 0.12

Tested on: Acinetobacter baumannii
Test: Synergistic antibacterial activity against Acinetobacter baumannii PR474 producing OXA-23/24/40 assessed as cefepime MIC at 4 ug/ml by broth microdilution method
Type: functional
Conditions: dose 4 µg/ml

Compound | MIC [µg/mL]
O=C(NNC(=O)[C@@H]1CC[C@@H]2CN1C(=O)N2OS(=O)(=O)O)[C@@H]1CCNC1 | 8

Tested on: Klebsiella pneumoniae
Test: Synergistic antibacterial activity against Klebsiella pneumoniae 440/1360 producing KPC-2 assessed as meropenem MIC at 4 ug/ml by broth microdilution method
Type: functional
Conditions: dose 4 µg/ml
How it was run: as §1

Compound | MIC [µg/mL]
O=C(NNC(=O)[C@@H]1CC[C@@H]2CN1C(=O)N2OS(=O)(=O)O)[C@@H]1CCNC1 | ≤ 0.12

Tested on: Acinetobacter baumannii
Test: Synergistic antibacterial activity against Acinetobacter baumannii PR448 producing OXA-23 assessed as cefepime MIC at 8 ug/ml by broth microdilution method
Type: functional
Conditions: dose 8 µg/ml
How it was run: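 Broth microdilution per CLSI guidelines in frozen panels. Test compound held at fixed 8 mg/L while the partner β-lactam concentration was increased. Run in triplicate; modal MIC reported.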

Compound | MIC [µg/mL]
O=C(NNC(=O)[C@@H]1CC[C@@H]2CN1C(=O)N2OS(=O)(=O)O)[C@@H]1CCNC1 | 8

Tested on: Klebsiella pneumoniae
Test: Synergistic antibacterial activity against Klebsiella pneumoniae 901/1860 producing KPC-3 assessed as cefepime MIC at 4 ug/ml by broth microdilution method
Type: functional
Conditions: dose 4 µg/ml

Compound | MIC [µg/mL]
O=C(NNC(=O)[C@@H]1CC[C@@H]2CN1C(=O)N2OS(=O)(=O)O)[C@@H]1CCNC1 | ≤ 0.12

Tested on: Klebsiella pneumoniae
Test: Synergistic antibacterial activity against Klebsiella pneumoniae 1315/2198 producing KPC-3 assessed as meropenem MIC at 8 ug/ml by broth microdilution method
Type: functional
Conditions: dose 8 µg/ml
How it was run: as §1

Compound | MIC [µg/mL]
O=C(NNC(=O)[C@@H]1CC[C@@H]2CN1C(=O)N2OS(=O)(=O)O)[C@@H]1CCNC1 | ≤ 0.12

Tested on: Klebsiella pneumoniae
Test: Synergistic antibacterial activity against Klebsiella pneumoniae NY BS producing OXA-232 assessed as meropenem MIC at 8 ug/ml by broth microdilution method
Type: functional
Conditions: dose 8 µg/ml

Compound | MIC [µg/mL]
O=C(NNC(=O)[C@@H]1CC[C@@H]2CN1C(=O)N2OS(=O)(=O)O)[C@@H]1CCNC1 | ≤ 0.12

Tested on: Klebsiella pneumoniae
Test: Synergistic antibacterial activity against Klebsiella pneumoniae 1354/2241 producing KPC-3 assessed as cefepime MIC at 4 ug/ml by broth microdilution method
Type: functional
Conditions: dose 4 µg/ml
How it was run: as §1

Compound | MIC [µg/mL]
O=C(NNC(=O)[C@@H]1CC[C@@H]2CN1C(=O)N2OS(=O)(=O)O)[C@@H]1CCNC1 | ≤ 0.12

Tested on: Klebsiella pneumoniae
Test: Synergistic antibacterial activity against Klebsiella pneumoniae 11978 producing OXA-48 assessed as cefepime MIC at 8 ug/ml by broth microdilution method
Type: functional
Conditions: dose 8 µg/ml
How it was run: as §1

Compound | MIC [µg/mL]
O=C(NNC(=O)[C@@H]1CC[C@@H]2CN1C(=O)N2OS(=O)(=O)O)[C@@H]1CCNC1 | ≤ 0.12

Tested on: Escherichia coli
Test: Synergistic antibacterial activity against Escherichia coli DH10B transfected with pBC SK (-) KPC-2 assessed as cefepime MIC at 8 ug/ml by broth microdilution method
Type: functional
Conditions: dose 8 µg/ml

Compound | MIC [µg/mL]
O=C(NNC(=O)[C@@H]1CC[C@@H]2CN1C(=O)N2OS(=O)(=O)O)[C@@H]1CCNC1 | ≤ 0.12

Tested on: Acinetobacter baumannii
Test: Synergistic antibacterial activity against ADC deleted Acinetobacter baumannii transfected with pWH1266 producing OXA-24/40 assessed as meropenem MIC at 8 ug/ml by broth microdilution method
Type: functional
Conditions: dose 8 µg/ml

Compound | MIC [µg/mL]
O=C(NNC(=O)[C@@H]1CC[C@@H]2CN1C(=O)N2OS(=O)(=O)O)[C@@H]1CCNC1 | > 16

Tested on: Pseudomonas aeruginosa
Test: Synergistic antibacterial activity against Pseudomonas aeruginosa 795 assessed as meropenem MIC at 8 ug/ml by broth microdilution method
Type: functional
Conditions: dose 8 µg/ml

Compound | MIC [µg/mL]
O=C(NNC(=O)[C@@H]1CC[C@@H]2CN1C(=O)N2OS(=O)(=O)O)[C@@H]1CCNC1 | ≤ 0.12

Tested on: Acinetobacter baumannii
Test: Synergistic antibacterial activity against Acinetobacter baumannii PR363 producing OXA-23 assessed as meropenem MIC at 8 ug/ml by broth microdilution method
Type: functional
Conditions: dose 8 µg/ml

Compound | MIC [µg/mL]
O=C(NNC(=O)[C@@H]1CC[C@@H]2CN1C(=O)N2OS(=O)(=O)O)[C@@H]1CCNC1 | > 16

Tested on: Klebsiella pneumoniae
Test: Synergistic antibacterial activity against Klebsiella pneumoniae 1398/2291 producing KPC-3 assessed as cefepime MIC at 4 ug/ml by broth microdilution method
Type: functional
Conditions: dose 4 µg/ml
How it was run: as §1

Compound | MIC [µg/mL]
O=C(NNC(=O)[C@@H]1CC[C@@H]2CN1C(=O)N2OS(=O)(=O)O)[C@@H]1CCNC1 | ≤ 0.12

Tested on: Acinetobacter baumannii
Test: Synergistic antibacterial activity against Acinetobacter baumannii PR319 producing OXA-23/24/40 assessed as meropenem MIC at 4 ug/ml by broth microdilution method
Type: functional
Conditions: dose 4 µg/ml

Compound | MIC [µg/mL]
O=C(NNC(=O)[C@@H]1CC[C@@H]2CN1C(=O)N2OS(=O)(=O)O)[C@@H]1CCNC1 | > 16

Tested on: Acinetobacter baumannii
Test: Synergistic antibacterial activity against ADC deleted Acinetobacter baumannii transfected with pWH1266 producing OXA-24/40 assessed as cefepime MIC at 4 ug/ml by broth microdilution method
Type: functional
Conditions: dose 4 µg/ml

Compound | MIC [µg/mL]
O=C(NNC(=O)[C@@H]1CC[C@@H]2CN1C(=O)N2OS(=O)(=O)O)[C@@H]1CCNC1 | 16

Tested on: Klebsiella pneumoniae
Test: Synergistic antibacterial activity against Klebsiella pneumoniae 440/1360 producing KPC-2 assessed as cefepime MIC at 4 ug/ml by broth microdilution method
Type: functional
Conditions: dose 4 µg/ml
How it was run: as §1

Compound | MIC [µg/mL]
O=C(NNC(=O)[C@@H]1CC[C@@H]2CN1C(=O)N2OS(=O)(=O)O)[C@@H]1CCNC1 | ≤ 0.12
